# Data published in publication PMC11827156 (Malaria Journal, 2025).
# Where two headings read alike, the source gives them in different places.
# Legend:
# Type in all cases: cell-based, Plasmodium falciparum
# P. falciparum 3D7 [1] = details: 72 h; for reduction of P. falciparum parasitaemia by 50%: at the concentrations tested (0.0019–2 µM); for IC50: asynchronous culture, 0.0019–2 µM, ± standard error of the mean
# P. falciparum 3D7 [2] = assay: Competition of TCAMS compounds; details: for effect on the increase in parasitaemia promoted by melatonin: 2.5 nM compound with 100 nM melatonin; for effect on the increase in parasitaemia promoted by melatonin / effect on the increase in parasitaemia promoted by serotonin: 48 h; for effect on the increase in parasitaemia promoted by serotonin: 2.5 nM compound with 250 nM serotonin; for classification on the serotonin/melatonin pathway in the parasite: from effects in presence and absence of serotonin or melatonin
# Method in brief: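 Asynchronous P. falciparum 3D7 cultures (1% parasitaemia, 2% haematocrit) were given 2.5 nM test compound with or without 250 nM serotonin or 100 nM melatonin. Incubation was 48 h at 37 °C under mixed gas, with a DMSO solvent control. Cells were stained with SYBR Green-I (1:10,000) and MitoTracker Deep Red (50 nM) for 20 min at 37 °C, then parasitaemia was read by flow cytometry. Survival is relative to solvent; triplicate, 3 independent experiments.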
# P. falciparum 3D7 [3] = details: 48 h; for effect on parasitaemia compared with the control: 2.5 nM compound alone
# [4] = read-out: IC50 (nM) 3D7, Table 1
# [5] = Plasmodium falciparum, 3D7, 72 h, read-out: IC50 (nM) 3D7, Table 1
smiles,measurement,setting,value
"O=C(NC1CCC(CN2CCC(c3c[nH]c4ccccc34)CC2)CC1)c1cc(-c2ccc(F)cc2F)ccc1O (centres unmarked) [TCMDC-139894, Oc1ccc(cc1C(= O)NC1CCC(CN2CCC(CC2)c2c[nH]c3ccccc23)CC1)-c1ccc(F)cc1F]",reduction of P. falciparum parasitaemia by 50%,P. falciparum 3D7 [1],could not reduce P. falciparum parasitaemia by 50%
"O=C(/C=C/c1ccc(Cl)c(Cl)c1)N1CCC(CN2CCC(c3c[nH]c4ccc(O)cc34)CC2)CC1 [TCMDC-139786, Oc1ccc2[nH]cc(C3CCN(CC4CCN(CC4)C(= O)\C = C\c4ccc(Cl)c(Cl)c4)CC3)c2c1]",IC50,P. falciparum 3D7 [1]; [4],138 ± 23.9 nM
same,effect on the increase in parasitaemia promoted by melatonin,P. falciparum 3D7 [2],could inhibit the increase in parasitaemia promoted by melatonin thoroughly
same,effect on the increase in parasitaemia promoted by serotonin,P. falciparum 3D7 [2],partially inhibited the increase in parasitaemia promoted by serotonin
same,classification on the serotonin/melatonin pathway in the parasite,P. falciparum 3D7 [2],potential partial agonists of this pathway in the parasite
same,effect on parasitaemia compared with the control,P. falciparum 3D7 [3],induced a significant increase in parasitaemia
"COc1cc2nc(NCCc3ccccc3)nc(NCCCc3ccccc3)c2cc1OC [TCMDC-135301, COc1cc2nc(NCCc3ccccc3)nc(NCCCc3ccccc3)c2cc1OC]",IC50,P. falciparum 3D7 [1]; [5],434 ± 81.2 nM
same,effect on the increase in parasitaemia promoted by melatonin,P. falciparum 3D7 [2],able to inhibit the increase in parasitaemia partially
same,effect on the increase in parasitaemia promoted by serotonin,P. falciparum 3D7 [2],unable to prevent the effect of the neurotransmitter on P. falciparum parasitaemia
same,effect on parasitaemia compared with the control,P. falciparum 3D7 [3],induced a significant increase in parasitaemia
same,increase in parasitaemia,P. falciparum 3D7 [3]; 2.5 nM,9.69%
"CCCCCC(C)C(C)c1cc(O)c2c(c1)OC(C)(C)CC2(O)c1ccnn1C (centres unmarked) [TCMDC-131795, CCCCCC(C)C(C)c1cc(O)c2c(OC(C)(C)CC2(O)c2ccnn2C)c1]",IC50,P. falciparum 3D7 [1]; [5],909 ± 65.1 nM
"O=c1c(NCCCN(Cc2ccc(F)cc2)c2ccccn2)c(NCc2ccncc2)c1=O [TCMDC-142310, Fc1ccc(CN(CCCNc2c(NCc3ccncc3)c(= O)c2 = O)c2ccccn2)cc1]",IC50,P. falciparum 3D7 [1]; [4],100 ± 23.6 nM
same,effect on the increase in parasitaemia promoted by melatonin,P. falciparum 3D7 [2],able to inhibit the increase in parasitaemia partially
same,effect on the increase in parasitaemia promoted by serotonin,P. falciparum 3D7 [2],able to inhibit the increase in parasitaemia
same,classification on the serotonin/melatonin pathway in the parasite,P. falciparum 3D7 [2],potential partial agonists of this pathway in the parasite
same,effect on parasitaemia compared with the control,P. falciparum 3D7 [3],induced a significant increase in parasitaemia
"Cn1nccc1C(=O)NCCNCc1ccc(-c2ccc(-c3nc4cc(C(F)(F)F)ccc4[nH]3)s2)cc1 [TCMDC-133018, OC(= O)C(F)(F)F.Cn1nccc1C(= O)NCCNCc1ccc(cc1)-c1ccc(s1)-c1nc2cc(ccc2[nH]1)C(F)(F)F]",IC50,P. falciparum 3D7 [1]; [4],284 ± 125 nM
"O=C1CCCN1CCCNCc1ccc(-c2ccc(-c3nc4cc(C(F)(F)F)ccc4[nH]3)s2)cc1 [TCMDC-132764, OC(= O)C(F)(F)F.FC(F)(F)c1ccc2[nH]c(nc2c1)-c1ccc(s1)-c1ccc(CNCCCN2CCCC2 = O)cc1]",IC50,P. falciparum 3D7 [1]; [4],259 ± 49.4 nM
"Brc1ccc(Nc2nc(NCc3ccccc3)c3ccccc3n2)cc1 [TCMDC-124574, Brc1ccc(Nc2nc(NCc3ccccc3)c3ccccc3n2)cc1]",IC50,P. falciparum 3D7 [1]; [5],619 ± 213 nM
"O=C(/C=C/c1ccc(Cl)c(Cl)c1)Nc1cccc(CN2CCC(c3c[nH]c4ccc(O)cc34)CC2)c1 [TCMDC-139634, Oc1ccc2[nH]cc(C3CCN(Cc4cccc(NC(= O)\C = C\c5ccc(Cl)c(Cl)c5)c4)CC3)c2c1]",IC50,P. falciparum 3D7 [1]; [4],346 ± 47.5 nM
same,effect on the increase in parasitaemia promoted by melatonin,P. falciparum 3D7 [2],could inhibit the increase in parasitaemia promoted by melatonin thoroughly
same,effect on the increase in parasitaemia promoted by serotonin,P. falciparum 3D7 [2],able to inhibit the increase in parasitaemia
same,classification on the serotonin/melatonin pathway in the parasite,P. falciparum 3D7 [2],potential partial agonists of this pathway in the parasite
same,effect on parasitaemia compared with the control,P. falciparum 3D7 [3],induced a significant increase in parasitaemia
"CCN(CCNc1nc(NCCc2cnc[nH]2)nc(N(CCC#N)Cc2ccccc2)n1)c1cccc(C)c1 [TCMDC-139258, CCN(CCNc1nc(NCCc2cnc[nH]2)nc(n1)N(CCC#N)Cc1ccccc1)c1cccc(C)c1]",IC50,P. falciparum 3D7 [1]; [5],216 ± 15.4 nM
"COc1cc2nc(NCCc3ccccc3)nc(N(C)Cc3ccccc3)c2cc1OC [TCMDC-135385, COc1cc2nc(NCCc3ccccc3)nc(N(C)Cc3ccccc3)c2cc1OC]",IC50,P. falciparum 3D7 [1]; [5],1210 ± 315 nM
same,effect on the increase in parasitaemia promoted by melatonin,P. falciparum 3D7 [2],unable to block their effects on the erythrocyte cycle
same,effect on the increase in parasitaemia promoted by serotonin,P. falciparum 3D7 [2],unable to prevent the effect of the neurotransmitter on P. falciparum parasitaemia
same,effect on parasitaemia compared with the control,P. falciparum 3D7 [3],induced a significant increase in parasitaemia
"COc1cc(C)nc2ccc(NC(=O)c3ccc(C(=O)Nc4ccc5nc(C)cc(OC)c5c4)cc3)cc12 [TCMDC-139502, COc1cc(C)nc2ccc(NC(= O)c3ccc(cc3)C(= O)Nc3ccc4nc(C)cc(OC)c4c3)cc12]",IC50,P. falciparum 3D7 [1]; [4],98.2 ± 25.1 nM
"COc1ccc(CN2C(=S)N(Cc3ccccc3)C(=O)C2CC(=O)Nc2ccccc2)cc1OC (centres unmarked) [TCMDC-123874, COc1ccc(CN2C(CC(= O)Nc3ccccc3)C(= O)N(Cc3ccccc3)C2 = S)cc1OC]",IC50,P. falciparum 3D7 [1]; [4],759 ± 131 nM
"Fc1ccc2[nH]c(-c3cccc(-c4ccc(CN5CCN(c6ccncc6)CC5)cc4)c3)nc2c1 [TCMDC-132918, OC(= O)C(F)(F)F.Fc1ccc2[nH]c(nc2c1)-c1cccc(c1)-c1ccc(CN2CCN(CC2)c2ccncc2)cc1]",IC50,P. falciparum 3D7 [1]; [4],68.4 ± 6.93 nM
"COc1cc(NC(=O)N2CCOC(CCN3CCC4(CCc5ccccc54)CC3)(c3ccc(Cl)c(Cl)c3)C2)cc(OC)c1OC (centres unmarked) [TCMDC-135346, COc1cc(NC(= O)N2CCOC(CCN3CCC4(CCc5ccccc45)CC3)(C2)c2ccc(Cl)c(Cl)c2)cc(OC)c1OC]",IC50,P. falciparum 3D7 [1]; [4],75.5 ± 18.2 nM
"CCOc1ccc(C(=O)N2CCOC(CCN3CCC(c4ccccc4)CC3)(c3ccc(Cl)c(Cl)c3)C2)cc1 (centres unmarked) [TCMDC-135344, CCOc1ccc(cc1)C(= O)N1CCOC(CCN2CCC(CC2)c2ccccc2)(C1)c1ccc(Cl)c(Cl)c1]",IC50,P. falciparum 3D7 [1]; [4],462 ± 185 nM
"COc1ccc2ncc(F)c([C@H](O)CN3CCC(NCc4ccc5c(c4)NC(=O)CO5)CC3)c2c1 [TCMDC-135829, Cl.COc1ccc2ncc(F)c([C@H](O)CN3CCC(CC3)NCc3ccc4OCC(= O)Nc4c3)c2c1]",IC50,P. falciparum 3D7 [1]; [4],336 ± 176 nM
"Cc1cc(NC(=O)NCCN2CCC(NC(=O)c3ccc(Cl)cc3)CC2)c2ccccc2n1 [TCMDC-136171, Cc1cc(NC(= O)NCCN2CCC(CC2)NC(= O)c2ccc(Cl)cc2)c2ccccc2n1]",IC50,P. falciparum 3D7 [1]; [4],110 ± 46.2 nM
"COc1cc2nc(NCCc3ccccc3)nc(NCc3cc(C)no3)c2cc1OC [TCMDC-135435, COc1cc2nc(NCCc3ccccc3)nc(NCc3cc(C)no3)c2cc1OC]",IC50,P. falciparum 3D7 [1]; [5],734 ± 162 nM
same,effect on the increase in parasitaemia promoted by melatonin,P. falciparum 3D7 [2],able to inhibit the increase in parasitaemia partially
same,effect on the increase in parasitaemia promoted by serotonin,P. falciparum 3D7 [2],unable to prevent the effect of the neurotransmitter on P. falciparum parasitaemia
same,effect on parasitaemia compared with the control,P. falciparum 3D7 [3],did not significantly affect parasitaemia compared with the control
"COc1ccc(C2CC(=O)C3=C(C2)NC(C)=C(C(=O)OC(C)C)C3c2cccc(O)c2)cc1OC (centres unmarked) [TCMDC-125636, COc1ccc(cc1OC)C1CC(= O)C2 = C(C1)NC(C) = C(C2c1cccc(O)c1)C(= O)OC(C)C]",IC50,P. falciparum 3D7 [1]; [4],80.2 ± 18.9 nM
"COc1cc(NC(=O)N2CCOC(CCN3CCC4(CCc5ccccc54)CC3)(c3ccc(Cl)c(Cl)c3)C2)cc(OC)c1 (centres unmarked) [TCMDC-135338, COc1cc(NC(= O)N2CCOC(CCN3CCC4(CCc5ccccc45)CC3)(C2)c2ccc(Cl)c(Cl)c2)cc(OC)c1]",IC50,P. falciparum 3D7 [1]; [4],442 ± 78.8 nM
"COc1ccc(NC(=O)[C@H](CC(C)C)Nc2cc(C)nc(NCCc3ccccc3)n2)cc1 [TCMDC-134778, OC(= O)C(F)(F)F.COc1ccc(NC(= O)[C@H](CC(C)C)Nc2cc(C)nc(NCCc3ccccc3)n2)cc1]",IC50,P. falciparum 3D7 [1]; [4],497 ± 99.5 nM
"Clc1ccc2nccc(N3CCC(CN4CCC(c5c[nH]c6ccccc56)CC4)CC3)c2c1 [TCMDC-134281, OC(= O)C(F)(F)F.Clc1ccc2nccc(N3CCC(CN4CCC(CC4)c4c[nH]c5ccccc45)CC3)c2c1]",IC50,P. falciparum 3D7 [1]; [4],72.9 ± 10 nM
"CC[C@H](NC(=O)c1c(CC2CCN(CC(C)=O)CC2)c(-c2ccccc2)nc2ccccc12)c1ccccc1 [TCMDC-141946, CC[C@H](NC(= O)c1c(CC2CCN(CC(C) = O)CC2)c(nc2ccccc12)-c1ccccc1)c1ccccc1]",IC50,P. falciparum 3D7 [1]; [4],215 ± 27.9 nM
"O=C(Nc1ccccc1)N(Cc1cccc(-c2cccc(CNCc3ccc4c(c3)OCO4)c2)c1)C1CCN(Cc2ccccc2)CC1 [TCMDC-140590, OC(= O)C(F)(F)F.O = C(Nc1ccccc1)N(Cc1cccc(c1)c1cccc(CNCc2ccc3OCOc3c2)c1)C1CCN(Cc2ccccc2)CC1]",IC50,P. falciparum 3D7 [1]; [4],285 ± 144 nM
"NCCc1c[nH]c2ccc(O)cc12 [Serotonin, serotonin, reference compound]",increase of P. falciparum parasitaemia compared with the control,P. falciparum 3D7 [3]; 250 nM,11.86%
"COc1ccc2[nH]cc(CCNC(C)=O)c2c1 [Melatonin, melatonin, reference compound]",increase of P. falciparum parasitaemia compared with the control,P. falciparum 3D7 [3]; 100 nM,15.05%
"O=C(c1ccc(F)cc1)N1CCOC(CCN2CCC(c3ccccc3)CC2)(c2ccc(Cl)c(Cl)c2)C1 (centres unmarked) [TCMDC-135334, Fc1ccc(cc1)C(= O)N1CCOC(CCN2CCC(CC2)c2ccccc2)(C1)c1ccc(Cl)c(Cl)c1]",reduction of P. falciparum parasitaemia by 50%,P. falciparum 3D7 [1],could not reduce P. falciparum parasitaemia by 50%
